Substrate in series [1]: CN1CC=C(Sc2ccccc2)CC1
Put plainly: (§1) Tested against Monoamine oxidase B enzyme from bovine liver mitochondria. The method in brief:
(§2)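 Bovine liver mitochondrial MAO-B, 0.05 unit/mL (unit = 1 μmol benzylamine→benzaldehyde per min; equivalent to 3.7 nmol protein), incubated at 37 °C in 0.1 M sodium phosphate pH 7.4. Reaction started by substrate addition, final 0.1–3.0 mM. Product formation monitored spectrophotometrically, initial rates taken 30–180 s after enzyme addition. Apparent Vmax and KM from double reciprocal plot.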

Substrate in series [2]: CN1CC=C(OC(=O)N(C)C)CC1
Described as §1. In short, it runs like this:
as §2

Substrate in series [3]: CN1CC=C(OC(=O)N(C)c2ccccc2)CC1
The description is as §1. The method in brief:
as §2

Substrate in series [4]: CN1CC=C(Cc2ccccc2)CC1
The description is as §1. The method in brief: as §2

Substrate in series [5]: CN1CC=C(Oc2ccccc2)CC1
The series is described as §1. The method in brief: as §2

B1: Amine oxidase [flavin-containing] B (Bos taurus) (protein)
chain: MSSKCDVVVVGGGISGMAAAKLLHDSGLNVIVLEARDRVGGRTYTLRNQKVKYVDLGGSYVGPTQNHILRLSKELGLETYKVNEVERLIHHTKGKSYPFRGSFPSVWNPITYLDHNNLWRTMDDMGREIPSDAPWKAPLAEQWDLMTMKELLDKICWTESSKQLAILFVNLCVTAEIHEVSALWFLWYVKQCGGTTRIFSTSNGGQERKFVGGSGQVSERIMDLLGDRVKLERPVIHIDQTGENVLVETLNHELYEAKYVISAVPPVLGMKIHFNPPLPMMRNQLITRVPLGSVIKSIVYYKEPFWRNMDYCGSMIIEGEEAPVAYALDDTKPDGSYPAIIGFILAHKARKLARLTKEERLKKLCDLYAKVLGSQEALHPVHYEEKNWCEEQYSGGCYTSYFPPGIMTQYGRVLRQPVGRIYFAGTETATHWSGYMEGAVEAGERAAREILHAMGKIPEDEIWLPEPESVDVPAKPITTTFLQRHLPSVPGLLKLIGLTTIFSATALGFLAHKRGLLVRI
As a reminder, the Km is the concentration of substrate that gives half-maximal velocity. Usually Vmax stands for the rate approached at saturating substrate. Regarding B1, the Km in series [1] came out at 80 µM; in series [2] it was 7100 µM; in series [3], 3850 µM; in series [4] it was 83 µM; in series [5], 234 µM. Moreover, the Vmax amounted to 0.274 µM/min in series [1]; 0.401 µM/min in series [2]; 0.255 µM/min in series [3]; 0.222 µM/min in series [4]; 0.161 µM/min in series [5].

For the origin of these results see ChEMBL document CHEMBL1126092, “Design, synthesis, and biological evaluation of novel 4-substituted 1-methyl-1,2,3,6-tetrahydropyridine analogs of MPTP” (J Med Chem, 1992).
